Measured values published in ChEMBL document CHEMBL2331248, “Synthesis and biological evaluation of novel 2,4-disubstituted quinazoline analogues as GPR119 agonists” (Bioorg Med Chem, 2013).
The source made the active and inactive calls. The rule behind the calls is not given here.

Key:
Type in all cases: functional, cell-based
[1] = target: T1, Glucose-dependent insulinotropic receptor (Homo sapiens) (UniProt Q8TDV5); experiment: Agonist activity at human GPR119 expressed in HEK293 cells assessed as cAMP accumulation after 60 mins relative to OEA
T1 sequence (whole entry): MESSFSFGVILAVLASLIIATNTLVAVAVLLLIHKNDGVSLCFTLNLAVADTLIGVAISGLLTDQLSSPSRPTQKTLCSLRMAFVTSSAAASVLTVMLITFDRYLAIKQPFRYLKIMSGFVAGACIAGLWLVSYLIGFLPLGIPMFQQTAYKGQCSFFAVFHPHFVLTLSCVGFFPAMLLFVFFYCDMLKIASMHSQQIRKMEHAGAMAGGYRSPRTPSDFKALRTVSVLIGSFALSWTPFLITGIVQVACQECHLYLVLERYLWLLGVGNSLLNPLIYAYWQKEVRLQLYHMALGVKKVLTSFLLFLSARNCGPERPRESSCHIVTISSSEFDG
Method in brief: (§1)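 HEK293 cells (4x10³/well) seeded, after 24h transiently transfected with human GPR119 expression plasmid via Lipofectamine/Plus; 24h later exposed to compounds in KRBH with 0.1% BSA and 500 μM IBMX, 60 min, 37 C. Lysed 10 min at room temperature (50 mM phosphate, 1 M KF, 1.25% Triton X-100, pH 7.0); cAMP read by HTRF. EC50 taken as concentration giving 50% of OEA cAMP stimulation; %max relative to OEA maximal effect.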

[2] = target: T2, Glucose-dependent insulinotropic receptor (Homo sapiens, UniProt Q8TDV5); experiment: Agonist activity at human GPR119 expressed in HEK293 cells assessed as cAMP accumulation after 60 mins; method in brief: as §1
T2 sequence (Q8TDV5 whole entry): T1 sequence (whole entry)

[3] = target: T1, Glucose-dependent insulinotropic receptor (Homo sapiens); experiment: Agonist activity at human GPR119 expressed in HEK293 cells assessed as cAMP accumulation at 10 uM after 60 mins relative to OEA; method in brief: as §1
[4] = target: T1, Glucose-dependent insulinotropic receptor (Homo sapiens); experiment: Agonist activity at human GPR119 expressed in HEK293 cells assessed as cAMP accumulation at 10 uM after 60 mins

Structure (SMILES) | Emax [1] [%] | EC50 [2] [µM] | Emax [3] | Activity [4]
COc1cc2nc(OC3CCN(C(=O)OC(C)(C)C)CC3)nc(Nc3ccc(S(C)(=O)=O)cc3F)c2cc1OC | 19.6 | > 10 |  | 
COc1cc2nc(Nc3ccc(S(C)(=O)=O)cc3F)nc(OC3CCN(C(=O)OC(C)(C)C)CC3)c2cc1OC | 19.7 | > 10 |  | 
COc1cc2nc(N3CCC4CCC(C3)N4C(=O)OC(C)(C)C)nc(Nc3ccc(S(C)(=O)=O)cc3)c2cc1OC (racemic) | 32.7 | > 10 |  | 
COc1cc2nc(Nc3ccc(S(C)(=O)=O)cc3)nc(NCC3CC4CCC(C3)N4C(=O)OC(C)(C)C)c2cc1OC (centres undefined) | 15.1 | > 10 |  | 
COc1cc2nc(OCC3CCN(C(=O)OC(C)(C)C)CC3)nc(Nc3ccc(S(C)(=O)=O)cc3)c2cc1OC |  |  | inactive | inactive
COc1cc2nc(NCC3CC4CCC(C3)N4C(=O)OC(C)(C)C)nc(Nc3ccc(S(C)(=O)=O)cc3F)c2cc1OC (centres undefined) | 53.7 | 1 |  | 
COc1cc2nc(NCC3CC4CCC(C3)N4C(=O)OC(C)(C)C)nc(Nc3ccc(S(C)(=O)=O)cc3)c2cc1OC (centres undefined) | 19.9 | > 10 |  | 
COc1cc2nc(N3CCC4CCC(C3)N4Cc3ccccc3)nc(Nc3ccc(S(C)(=O)=O)cc3)c2cc1OC (racemic) | 23.4 | > 10 |  | 
COc1cc2nc(Nc3ccc(S(C)(=O)=O)cc3)nc(N3CCC4CCC(C3)N4Cc3ccccc3)c2cc1OC (racemic) | 32.8 | > 10 |  | 
COc1cc2nc(OCC3CCN(C(=O)OC(C)(C)C)CC3)nc(Nc3ccc(S(C)(=O)=O)cc3F)c2cc1OC | 33.2 | > 10 |  | 
COc1cc2nc(Nc3ccc(S(C)(=O)=O)cc3F)nc(OCC3CCN(C(=O)OC(C)(C)C)CC3)c2cc1OC | 21.3 | > 10 |  | 
COc1cc2nc(N3CCC4CCC(C3)N4C(=O)OC(C)(C)C)nc(Nc3ccc(S(C)(=O)=O)cc3F)c2cc1OC (racemic) | 56.9 | 1 |  | 
COc1cc2nc(Nc3ccc(S(C)(=O)=O)cc3)nc(OCC3CCN(C(=O)OC(C)(C)C)CC3)c2cc1OC | 17.4 | > 10 |  | 
COc1cc2nc(Nc3ccc(S(C)(=O)=O)cc3)nc(N3CCC4CCC(C3)N4C(=O)OC(C)(C)C)c2cc1OC (racemic) | 37.5 | > 10 |  | 
COc1cc2nc(OC3CCN(C(=O)OC(C)(C)C)CC3)nc(Nc3ccc(S(C)(=O)=O)cc3)c2cc1OC | 17.9 | > 10 |  | 
CCCCCCCC/C=C\CCCCCCCC(=O)NCCO [OLEOYLETHANOLAMIDE] |  | 2.2 |  | 
COc1cc2nc(Nc3ccc(S(C)(=O)=O)cc3)nc(OC3CCN(C(=O)OC(C)(C)C)CC3)c2cc1OC | 20.6 | > 10 |  | 
COc1cc2nc(Nc3ccc(S(C)(=O)=O)cc3)nc(NC3CC4CCC(C3)N4C(=O)OC(C)(C)C)c2cc1OC (centres undefined) | 17 | > 10 |  | 
COc1cc2nc(NC3CC4CCC(C3)N4C(=O)OC(C)(C)C)nc(Nc3ccc(S(C)(=O)=O)cc3F)c2cc1OC (centres undefined) | 46.2 | 1 |  | 
COc1cc2nc(N3CCC4CCC(C3)N4Cc3ccccc3)nc(Nc3ccc(S(C)(=O)=O)cc3F)c2cc1OC (racemic) | 44.3 | > 10 |  | 
